For test [1], the system named is A-375. The test can be described thus: Cytotoxicity against human A375 cells after 18 hrs by MTT assay. The format is functional, cell-based. The following applies: A-375, 18 h. In a few lines:
(§1)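 A375 cells (DMEM, 10% FBS, 37 °C, 5% CO2) seeded at 4 × 10⁴ cells/well and grown to 70–80% confluence. Treated with 0, 1, 2, 4, 8, 16 or 32 µg/ml for 6 h, then given 0 or 8 Gy X-ray (linear accelerator, 1.5 Gy/min), then 12 h more at 37 °C. MTT 4 h, formazan dissolved in DMSO, read at 570 nm; % of control; three repeats.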
A general note: Tetrazolium dyes change colour on reduction, which living cells bring about.

For test [2], the system named is A-375. The test can be described thus: Cytotoxicity against human A375 cells incubated for 6 hrs followed by irradiation with 8 Gy X-ray at 37 degC for 12 hrs by MTT assay. The test is classed as functional, cell-based. The settings on record: A-375, light or radiation study. In a few lines:
as §1

The subject of test [3] is A-375. Nature of the test: Induction of cell shrinkage in human A375 cells incubated for 6 hrs followed by irradiation with 8 Gy X-ray at 37 degC for 12 hrs by microscopy. The test is classed as functional, cell-based. An outline of the steps: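 A375 cells in DMEM with 10% FBS, 37 °C, 5% CO2. Pretreated with agent 6 h, then 0 or 8 Gy X-ray from a linear accelerator at 1.5 Gy/min, room temperature. Incubated a further 12 h; morphology imaged.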

The test system of test [4] is A-375. Nature of the test: Induction of cell morphological changes in human A375 cells incubated for 6 hrs followed by irradiation with 8 Gy X-ray at 37 degC for 12 hrs by microscopy. The format is functional, cell-based.
The subject of test [5] is A-375. The test can be described thus: Induction of ROS generation in human A375 cells at 8 ug/mL […] by DCF and DHE dye based fluorescence assay. The format is functional, cell-based.
The subject of test [6] is A-375. The test can be described thus: Induction of ROS generation in human A375 cells at 16 ug/mL […] by DCF and DHE dye based fluorescence assay. The format is functional, cell-based.
The subject of test [7] is A-375. Nature of the test: Induction of ROS generation in human A375 cells at 8 ug/mL incubated for 6 hrs followed by irradiation with 8 Gy X-ray at 37 degC for 12 hrs by DCF and DHE dye based fluorescence assay. The test is classed as functional, cell-based. In a few lines: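 A375 cells (4 × 10⁴/well) cultured 24 h, then treated 6 h at 8 or 16 µg/ml or at 2 or 4 µg/ml, and given 0 or 8 Gy X-ray. Loaded with H₂DCF or DHE for 30 min at 37 °C in the dark. Fluorescence read at 485/535 nm (DCF) or 480/610 nm (DHE); % of control.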

For test [8], the system named is A-375. The test can be described thus: Induction of apoptosis in human A375 cells assessed as accumulation at subG1 phase at 10 ug/mL incubated for 18 hrs by propidium iodide staining based flow cytometry (reference value: 1.8%). The test is classed as functional. An outline of the steps: (§2)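 A375 cells treated at 10 or 4 µg/ml for 6 h, given 0 or 8 Gy X-ray, then 12 h more. Trypsinized, washed in PBS, fixed overnight in ice-cold 75% ethanol at −20 °C. Stained with propidium iodide, 30 min at 37 °C in the dark; DNA content and sub-G1 population read by flow cytometry.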
(In general: Flow cytometry measures light scatter and fluorescence of single cells or particles in a stream.)

Test [9] concerns A-375. Nature of the test: Induction of cell cycle arrest in human A375 cells assessed as accumulation at S phase at 10 ug/mL incubated for 18 hrs by propidium iodide staining based flow cytometry (reference value: 37.2%). The format is functional. In a few lines:
as §2

Test [10] has as its system A-375. Nature of the test: Induction of cell cycle arrest in human A375 cells assessed as accumulation at G1/G0 phase at 10 ug/mL incubated for 18 hrs by propidium iodide staining based flow cytometry (reference value: 48.9%). The format is functional. In a few lines:
as §2

Test [11] relates to A-375. The test can be described thus: Induction of cell cycle arrest in human A375 cells assessed as accumulation at G2/M phase at 10 ug/mL incubated for 18 hrs by propidium iodide staining based flow cytometry (reference value: 13.9%). The test is classed as functional. In a few lines:
as §2

Test [12] deals with A-375. Nature of the test: Induction of apoptosis in human A375 cells assessed as accumulation at subG1 phase at 10 ug/mL incubated for 6 hrs followed by irradiation with 8 Gy X-ray at 37 degC for 12 hrs by propidium iodide staining based flow cytometry (reference value: 2.3%). The format is functional. An outline of the steps: as §2
The subject of test [13] is A-375. The test can be described thus: Induction of cell cycle arrest in human A375 cells assessed as accumulation at G1/G0 phase at 10 ug/mL incubated for 6 hrs followed by irradiation with 8 Gy X-ray at 37 degC for 12 hrs by propidium iodide staining based flow cytometry (reference value: 44.9%). The format is functional. In a few lines: as §2
Test [14] relates to A-375. Nature of the test: Induction of cell cycle arrest in human A375 cells assessed as accumulation at S phase at 10 ug/mL incubated for 6 hrs followed by irradiation with 8 Gy X-ray at 37 degC for 12 hrs by propidium iodide staining based flow cytometry (reference value: 7.9%). The format is functional. In a few lines: as §2
The subject of test [15] is A-375. The test can be described thus: Induction of cell cycle arrest in human A375 cells assessed as accumulation at G2/M phase at 10 ug/mL incubated for 6 hrs followed by irradiation with 8 Gy X-ray at 37 degC for 12 hrs by propidium iodide staining based flow cytometry (reference value: 47.2%). The test is classed as functional. In a few lines: as §2
For test [16], the system named is A-375. Nature of the test: Induction of ROS generation in human A375 cells at 16 ug/mL incubated for 6 hrs followed by irradiation with 8 Gy X-ray at 37 degC for 12 hrs by DCF and DHE dye based fluorescence assay.

In general, IC50 refers to the midpoint of a concentration-inhibition curve. A lower IC50 goes with greater potency.

Molecules are shown by their SMILES. In brackets after ≈: the same amount, converted by molar mass. Activity calls are given as the source filed them. The calls are words filed in the database; no cut-off is given here.

In the case of `COc1cc(Cn2c(-c3cc(OC)c(OC)c(OC)c3)nc3cc(-c4ccc5n[se]nc5c4)ccc32)cc(OC)c1OC`, the results for the IC50 in [1] and in test [2] were 28.3 µg/mL (≈ 43.8 µM) and 9.2 µg/mL (≈ 14.3 µM), respectively. Moreover, the result in [3] and in test [4] was Active.
`COc1cc(Cn2c(-c3cc(OC)c(OC)c(OC)c3)nc3ccc(-c4ccc5n[se]nc5c4)cc32)cc(OC)c1OC`: the outcome in test [5], in test [6], in [7], in test [3], in test [4] and in test [16] was Active. Further, the half-maximal inhibitory concentration (IC50) in [1] was determined as 26.4 µg/mL (≈ 40.9 µM); in test [2] it was 8 µg/mL (≈ 12.4 µM). The Activity is 11.7% in [8]; 21.3% in [9]; 69.3% in [10]; 9.4% in test [11]; 57.6% in test [12]; 60.5% in [13]. Further, the figures for the Activity in test [14] and in test [15] were 36.8% and 2.7%, respectively.

Source of the values: ChEMBL document CHEMBL3352644, “Selenadiazole derivatives as potent thioredoxin reductase inhibitors that enhance the radiosensitivity of cancer cells” (Eur J Med Chem, 2014).
